Measured values published in ChEMBL document CHEMBL1144910, “S-acyl-2-thioethyl aryl phosphotriester derivatives of AZT: synthesis, antiviral activity, and stability study” (J Med Chem, 2003).

Tests used:
CEM-SS [1] = experiment: Cytotoxic concentration required to reduce the viability […] by 50% in CEM-SS cells; assay type: functional; settings: Homo sapiens
Procedure, shortened: (§1)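 Viability measured in uninfected cells of each line; CC50 is the concentration reducing viability by 50%. Values are averages of at least three separate experiments, with variation under standard operating procedures below ±10%.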

CCRF-CEM [2] = experiment: Effective concentration required to inhibit the replication of HIV-1 by 50% in CEM/TK cells; assay type: functional, cell-based; settings: Homo sapiens
Procedure, shortened: (§2)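 Cells infected with HIV-1; EC50 is the concentration inhibiting viral replication by 50%. Values are averages of at least three separate experiments, with variation below ±10%.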

MT4 [3] = experiment: Cytotoxic concentration required to reduce the viability […] by 50% MT-4 cells; assay type: functional; settings: Homo sapiens; procedure, shortened: as §1
CCRF-CEM [4] = experiment: Cytotoxic concentration required to reduce the viability […] by 50% in CEM/TK cells; assay type: functional; settings: Homo sapiens; procedure, shortened: as §1
[5] = In vitro Apparent partition coefficients of mixed aryl phosphodiester was determined; assay type: physicochemical; settings: octanol/water
Procedure, shortened: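 Apparent log P by an adapted shake-flask method, partitioning between 1-octanol and 0.02 M potassium phosphate buffer at pH 7.2. Each compound was run in triplicate.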

MT4 [6] = experiment: Effective concentration required to inhibit the replication of HIV-1 by 50% in MT-4 cells; assay type: functional, cell-based; settings: Homo sapiens; procedure, shortened: as §2
CEM-SS [7] = experiment: Effective concentration required to inhibit the replication of HIV-1 by 50% in CEM-SS cells; assay type: functional, cell-based; settings: Homo sapiens; procedure, shortened: as §2
[8] = Half-life was determined for the compound in cell extracts (CE); assay type: ADME
Procedure, shortened: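 Total CEM-SS cell extracts, 37 °C, phosphotriester at 50 µM initial concentration. Samples analysed by on-line ISRP-cleaning HPLC (C18, acetonitrile gradient in 20 mM triethylammonium acetate pH 6.9, 267 nm). Products identified by HPLC-ESI-MS and/or co-injection. Relative amounts taken from peak areas. Half-lives derived from pseudo-first-order rate constants fitted by mono- or polyexponential regression.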

[9] = Half-life was determined for the compound in cell extracts pre-incubated with EDTA; assay type: ADME
[10] = Half-life was determined for the compound in heat inactivated cell extracts; stable; assay type: ADME
[11] = Half-life was determined for the compound in cell extracts pre-incubated with EDTA; stable; assay type: ADME

| half-life [8] [h] | half-life [9] [h] | T1/2 [10] | T1/2 [11] | Compound | CC50 (CEM-SS [1]) [µM] | EC50 (CCRF-CEM [2]) [µM] | CC50 (MT4 [3]) [µM] | CC50 (CCRF-CEM [4]) [µM] | logD [5] | EC50 (MT4 [6]) [µM] | EC50 (CEM-SS [7]) [µM] |
| --- | --- | --- | --- | --- | --- | --- | --- | --- | --- | --- | --- |
| – | – | – | – | Cc1cn([C@H]2C[C@H](N=[N+]=[N-])[C@@H](COP(=O)(OCCSC(=O)C(C)(C)C)Oc3ccc(C[C@H](N)CO)cc3)O2)c(=O)[nH]c1=O (stereo not given in full) | > 100 | 7 | > 100 | > 100 | 0.64 | 0.018 | 0.007 |
| – | – | – | – | CC(=O)N[C@@H](Cc1ccc(OP(=O)(OCCSC(=O)C(C)(C)C)OC[C@H]2O[C@@H](n3cc(C)c(=O)[nH]c3=O)C[C@@H]2N=[N+]=[N-])cc1)C(N)=O (stereo not given in full) | > 10 | 8 | > 10 | > 10 | 1.52 | 0.066 | 0.082 |
| – | – | – | – | CC(=O)N(C(=O)OC(C)(C)C)[C@@H](Cc1ccc(OP(=O)(OCCSC(=O)C(C)(C)C)OC[C@H]2O[C@@H](n3cc(C)c(=O)[nH]c3=O)C[C@@H]2N=[N+]=[N-])cc1)C(=O)N(C(=O)OC(C)(C)C)C(=O)OC(C)(C)C (stereo not given in full) | > 10 | 6 | > 10 | > 10 | 5.8 | 0.032 | 0.015 |
| – | – | – | – | Cc1cn([C@H]2C[C@H](N=[N+]=[N-])[C@@H](COP(=O)(OCCSC(=O)C(C)(C)C)Oc3ccc(C[C@H]4COC(C)(C)N4C(=O)OC(C)(C)C)cc3)O2)c(=O)[nH]c1=O (stereo not given in full) | > 10 | 9 | > 10 | > 10 | 3.7 | 0.098 | 0.031 |
| – | – | – | – | Cc1cn([C@H]2C[C@H](N=[N+]=[N-])[C@@H](CO)O2)c(=O)[nH]c1=O [ZIDOVUDINE] | > 100 | > 100 | > 100 | > 100 | 0.06 | – | 0.003 |
| 19.3 | 166 | stable | – | CC(=O)N[C@@H](Cc1ccc(OP(=O)(O)OC[C@H]2O[C@@H](n3cc(C)c(=O)[nH]c3=O)C[C@@H]2N=[N+]=[N-])cc1)C(N)=O.Cl | – | – | – | – | – | – | – |
| – | – | – | – | Cc1cn([C@H]2C[C@H](N=[N+]=[N-])[C@@H](COP(=O)(OCCSC(=O)C(C)(C)C)Oc3ccc(C[C@H](N)C(N)=O)cc3)O2)c(=O)[nH]c1=O (stereo not given in full) | > 10 | 4 | > 10 | > 10 | 1.27 | 0.016 | 0.002 |
| – | – | – | – | Cc1cn([C@H]2C[C@H](N=[N+]=[N-])[C@@H](COP(=O)(OCCSC(=O)C(C)(C)C)Oc3ccc(C[C@H](NC(=O)OC(C)(C)C)C(=O)N(C(=O)OC(C)(C)C)C(=O)OC(C)(C)C)cc3)O2)c(=O)[nH]c1=O (stereo not given in full) | > 10 | 4 | > 10 | > 10 | 5 | 0.034 | 0.049 |
| 12.8 | – | stable | stable | Cc1cn([C@H]2C[C@H](N=[N+]=[N-])[C@@H](COP(=O)(O)Oc3ccc(C[C@H](N)C(=O)O)cc3)O2)c(=O)[nH]c1=O.Cl | – | – | – | – | – | – | – |
| – | – | – | – | Cc1cn([C@H]2C[C@H](N=[N+]=[N-])[C@@H](COP(=O)(OCCSC(=O)C(C)(C)C)Oc3ccc(C[C@@H](CO)NC(=O)OC(C)(C)C)cc3)O2)c(=O)[nH]c1=O (stereo not given in full) | – | 4 | > 10 | > 10 | 2.5 | 0.044 | 0.017 |
| 68 | – | stable | stable | Cc1cn([C@H]2C[C@H](N=[N+]=[N-])[C@@H](COP(=O)(O)Oc3ccc(C[C@H](N)CO)cc3)O2)c(=O)[nH]c1=O.Cl | – | – | – | – | – | – | – |
| – | – | – | – | Cc1cn([C@H]2C[C@H](N=[N+]=[N-])[C@@H](COP(=O)(OCCSC(=O)C(C)(C)C)Oc3ccc(C[C@H](N)C(=O)O)cc3)O2)c(=O)[nH]c1=O (stereo not given in full) | > 100 | 29 | > 10 | > 100 | 0.25 | 0.075 | 0.006 |
